Among the data in ChEMBL document CHEMBL1142242, “Indanylacetic acid derivatives carrying 4-thiazolyl-phenoxy tail groups, a new class of potent PPAR alpha/gamma/delta pan agonists: synthesis, structure-activity relationship, and in vivo efficacy” (J Med Chem, 2007) are EC50 values, retold here.

For assay [1], the target named is T1, Peroxisome proliferator-activated receptor alpha (Homo sapiens, UniProt Q07869).
T1 sequence (Q07869 whole entry): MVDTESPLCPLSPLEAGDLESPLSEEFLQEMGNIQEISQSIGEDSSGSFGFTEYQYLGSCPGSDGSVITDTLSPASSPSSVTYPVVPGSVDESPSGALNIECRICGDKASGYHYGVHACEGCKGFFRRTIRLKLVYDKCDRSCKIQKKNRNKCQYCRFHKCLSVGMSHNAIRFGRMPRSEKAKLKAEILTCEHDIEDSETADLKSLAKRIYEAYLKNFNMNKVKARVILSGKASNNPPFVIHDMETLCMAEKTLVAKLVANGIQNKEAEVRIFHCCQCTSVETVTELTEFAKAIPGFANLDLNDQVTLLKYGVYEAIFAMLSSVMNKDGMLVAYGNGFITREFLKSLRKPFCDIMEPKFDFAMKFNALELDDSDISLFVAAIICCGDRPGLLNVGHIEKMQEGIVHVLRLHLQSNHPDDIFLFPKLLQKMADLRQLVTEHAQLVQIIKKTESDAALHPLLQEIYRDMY
The assay can be described thus: Agonist activity at human PPAR alpha by FRET assay. Type of assay: functional. Summed up: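 Human PPARα ligand binding domain (GST-tagged) association with biotin-labeled co-activator CBP; Eu-labeled anti-GST antibody and streptavidin-APC; incubated 2 h at rt in buffer with or without compound; fluorescence read at 615 or 655 nm emission, 340 nm excitation.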

In assay [2] the target is T2, Peroxisome proliferator-activated receptor delta (Homo sapiens, UniProt Q03181).
T2 sequence (Q03181 whole entry): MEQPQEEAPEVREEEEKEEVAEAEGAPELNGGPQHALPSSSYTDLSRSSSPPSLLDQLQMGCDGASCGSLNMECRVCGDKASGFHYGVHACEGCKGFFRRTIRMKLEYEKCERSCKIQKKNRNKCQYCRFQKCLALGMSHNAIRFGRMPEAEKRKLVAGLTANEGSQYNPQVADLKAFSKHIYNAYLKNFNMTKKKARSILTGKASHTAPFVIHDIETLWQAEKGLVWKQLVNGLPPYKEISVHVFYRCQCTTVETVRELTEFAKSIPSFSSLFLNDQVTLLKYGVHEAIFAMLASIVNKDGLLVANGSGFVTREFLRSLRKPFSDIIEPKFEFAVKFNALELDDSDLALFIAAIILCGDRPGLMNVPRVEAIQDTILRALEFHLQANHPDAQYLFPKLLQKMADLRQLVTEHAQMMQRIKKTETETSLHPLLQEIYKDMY
Description: Agonist activity at human PPAR delta by FRET assay. Type of assay: functional.

In assay [3] the target is T3, Peroxisome proliferator-activated receptor gamma (Mus musculus, UniProt P37238).
T3 sequence (P37238 whole entry): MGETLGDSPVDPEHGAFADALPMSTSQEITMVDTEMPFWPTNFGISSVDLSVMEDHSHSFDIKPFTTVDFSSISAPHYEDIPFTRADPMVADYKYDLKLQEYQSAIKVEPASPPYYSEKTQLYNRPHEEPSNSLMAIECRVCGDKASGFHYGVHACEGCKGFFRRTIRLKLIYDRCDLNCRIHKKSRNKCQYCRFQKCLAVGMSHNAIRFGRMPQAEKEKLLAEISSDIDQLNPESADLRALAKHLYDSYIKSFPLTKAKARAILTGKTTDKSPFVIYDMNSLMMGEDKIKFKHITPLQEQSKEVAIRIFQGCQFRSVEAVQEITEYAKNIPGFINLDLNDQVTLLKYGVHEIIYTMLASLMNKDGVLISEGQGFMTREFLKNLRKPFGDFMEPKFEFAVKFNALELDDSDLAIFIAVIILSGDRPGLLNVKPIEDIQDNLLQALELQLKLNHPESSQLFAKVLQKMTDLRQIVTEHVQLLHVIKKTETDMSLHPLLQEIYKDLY
The assay can be described thus: Agonist activity at PPAR gamma in mouse 3T3L1 cells assessed as increase in insulin receptor by IRBA. Type of assay: functional, cell-based, 3T3-L1.

The term EC50 denotes the concentration needed to bring the measured effect to its halfway point. In the case of `CCCc1cc(-c2nc(C)c(C(C)=O)s2)ccc1OCCCOc1ccc2c(c1)CC[C@H]2CC(=O)O`, the concentration giving a half-maximal response (EC50) in assay [1] came to 175 nM; in assay [2] it was 18 nM; in assay [3], 17 nM.

As to `O=C(O)C[C@@H]1CCc2cc(OCCCOc3ccc(-c4nc5c(s4)CCC5)cc3)ccc21`, the concentration giving a half-maximal response (EC50) in assay [1] is 112 nM; in assay [2], 1.3 nM; in assay [3], 1200 nM.

As to `COc1ccncc1-c1ccc(OCCCOc2ccc3c(c2)CC[C@H]3CC(=O)O)cc1`, the values for the EC50 in assay [1], in assay [2] and in assay [3] were greater than 10000 nM, 43 nM and 485 nM, respectively.

`O=C(O)C[C@@H]1CCc2cc(OCCCOc3ccc(-n4cnnc4)cc3Cl)ccc21`: the figures for the EC50 in assay [1], in assay [2] and in assay [3] were 6850 nM, 2230 nM and 8700 nM, respectively.

As for `CCCc1c(OCCCOc2ccc3c(c2)CC[C@H]3CC(=O)O)ccc2[nH]ccc12`, the 50% effective concentration (EC50) in assay [1] was greater than 10000 nM; in assay [2] it was 6.2 nM; in assay [3], 460 nM.

With `Cn1ccc2cc(OCCCOc3ccc4c(c3)CC[C@H]4CC(=O)O)ccc21`, the EC50 in assay [1] is 6700 nM; in assay [2] it was 40 nM; in assay [3], 1030 nM.

For `O=C(O)C[C@@H]1CCc2cc(OCCCOc3ccc4[nH]ccc4c3)ccc21`, the EC50 in assay [1] is greater than 10000 nM; in assay [2], 24 nM; in assay [3], 1800 nM.

For `O=C(O)C[C@@H]1CCc2cc(OCCCOc3ccc4c(c3)ONC4(O)C(F)(F)F)ccc21` (stereo not given in full), the figures for the EC50 in assay [1], in assay [2] and in assay [3] were greater than 10000 nM, 67 nM and 5000 nM, respectively.

Consider `CCOc1csc(-c2ccc(OCCCOc3ccc4c(c3)CC[C@H]4CC(=O)O)c(OC)c2)n1`, for which the EC50 in assay [1] was 1350 nM; in assay [2] it was 3.4 nM; in assay [3], 920 nM.

As to `CCCc1c(OCCCOc2ccc3c(c2)CC[C@H]3CC(=O)O)ccc2c(C)noc12`, the values for the 50% effective concentration (EC50) in assay [1], in assay [2] and in assay [3] were greater than 10000 nM, 2.1 nM and 173 nM, respectively.

Turning to `CCc1ccc(OCCCOc2ccc3c(c2)CC[C@H]3CC(=O)O)c(OC)c1`, the EC50 stood at 700 nM in assay [1], 2.7 nM in assay [2] and 1650 nM in assay [3].

Take `Cc1c(OCCCOc2ccc3c(c2)CC[C@H]3CC(=O)O)ccc2[nH]ccc12`: the EC50 in assay [1] is greater than 10000 nM; in assay [2] it was 286 nM; in assay [3], 6850 nM.

As for `CCc1csc(-c2ccc(OCCCOc3ccc4c(c3)CC[C@H]4CC(=O)O)c(OC)c2)n1`, the EC50 amounted to 254 nM in assay [1], 2.5 nM in assay [2] and 65 nM in assay [3].

For `COc1ncc(-c2ccc(OCCCOc3ccc4c(c3)CC[C@H]4CC(=O)O)cc2)c(OC)n1`, the 50% effective concentration (EC50) was greater than 10000 nM in assay [1], 5.6 nM in assay [2] and 300 nM in assay [3].

With `Cc1ccc(OCCCOc2ccc3c(c2)CC[C@H]3CC(=O)O)cc1C`, the EC50 in assay [1] is greater than 10000 nM; in assay [2], 67 nM; in assay [3] it was greater than 10000 nM.

Regarding `CCc1csc(-c2ccc(OCCCOc3ccc4c(c3)CC[C@H]4CC(=O)O)cc2)n1`, the 50% effective concentration (EC50) was 1280 nM in assay [1], 4.4 nM in assay [2] and 874 nM in assay [3].

On to `O=C(O)C[C@@H]1CCc2cc(OCCCOc3ccc4cc[nH]c4c3)ccc21`, for which the concentration giving a half-maximal response (EC50) in assay [1] was greater than 10000 nM; in assay [2], 19 nM; in assay [3], greater than 10000 nM.

Regarding `CCCc1cc(C(F)(F)F)ccc1OCCCOc1ccc2c(c1)CC[C@H]2CC(=O)O`, the EC50 in assay [1] amounted to 1140 nM; in assay [2], 1.6 nM.

For the molecule `N#Cc1ccc(OCCCOc2ccc3c(c2)CC[C@H]3CC(=O)O)cc1`, the half-maximal effective concentration (EC50) in assay [1] worked out at 5700 nM; in assay [2], 7.3 nM; in assay [3], 637 nM.

`COc1cc(-c2nc(C)c(C)s2)ccc1OCCCOc1ccc2c(c1)CC[C@H]2CC(=O)O`: the 50% effective concentration (EC50) amounted to 83 nM in assay [1], 4 nM in assay [2] and 33 nM in assay [3].

As for `O=C(O)C[C@@H]1CCc2cc(OCCCOc3ccc(-c4cccnc4)cc3)ccc21`, the concentration giving a half-maximal response (EC50) in assay [1] was 1690 nM; in assay [2] it was 2.3 nM; in assay [3] it was 550 nM.

On to `Cc1noc2cc(OCCCOc3ccc4c(c3)CC[C@H]4CC(=O)O)ccc12`, for which the concentration for a half-maximal effect (EC50) in assay [1] is greater than 10000 nM; in assay [2] it was 16 nM; in assay [3] it was 3660 nM.

`Cc1coc2cc(OCCCOc3ccc4c(c3)CC[C@H]4CC(=O)O)ccc12`: the EC50 in assay [1] was greater than 10000 nM; in assay [2], 8 nM; in assay [3], 1950 nM.

With `Cc1nc(-c2ccc(OCCCOc3ccc4c(c3)CC[C@H]4CC(=O)O)cc2)sc1C`, the results for the half-maximal effective concentration (EC50) in assay [1], in assay [2] and in assay [3] were 1250 nM, 2.9 nM and 280 nM, respectively.

On to `COc1cc(-c2nc3c(s2)CCC3)ccc1OCCCOc1ccc2c(c1)CC[C@H]2CC(=O)O`, for which the EC50 came to 53 nM in assay [1], 4.1 nM in assay [2] and 116 nM in assay [3].

On to `COc1cc(C#N)ccc1OCCCOc1ccc2c(c1)CC[C@H]2CC(=O)O`, for which the figures for the concentration giving a half-maximal response (EC50) in assay [1], in assay [2] and in assay [3] were 7500 nM, 14 nM and 700 nM, respectively.

For the molecule `O=C(O)C[C@@H]1CCc2cc(OCCCOc3ccc(-c4ccsc4)cc3)ccc21`, the EC50 in assay [1] was greater than 10000 nM; in assay [2], 5.9 nM; in assay [3], 650 nM.

On to `O=C(O)C[C@@H]1CCc2cc(OCCCOc3ccc(-c4ccccc4)cc3)ccc21`, for which the EC50 in assay [1] was greater than 10000 nM; in assay [2] it was 43 nM.

On to `CCCc1cc(-c2nc(C)c(C(=O)O)s2)ccc1OCCCOc1ccc2c(c1)CC[C@H]2CC(=O)O`, for which the values for the EC50 in assay [1], in assay [2] and in assay [3] were 1690 nM, 46 nM and 238 nM, respectively.

With `CCCc1cc(Oc2ccccc2)ccc1OCCCOc1ccc2c(c1)CC[C@H]2CC(=O)O`, the figures for the EC50 in assay [1] and in assay [2] were greater than 10000 nM and 1.9 nM, respectively.

Consider `CCCc1cc(-c2nc(C)c(C(=O)N(C)C)s2)ccc1OCCCOc1ccc2c(c1)CC[C@H]2CC(=O)O`, for which the EC50 is 140 nM in assay [1], 4.4 nM in assay [2] and 17 nM in assay [3].

With `COc1cc(-c2nc(C(F)(F)F)cs2)ccc1OCCCOc1ccc2c(c1)CC[C@H]2CC(=O)O`, the concentration giving a half-maximal response (EC50) stood at 437 nM in assay [1], 2.9 nM in assay [2] and 327 nM in assay [3].

In the case of `COc1cccc(OCCCOc2ccc3c(c2)CC[C@H]3CC(=O)O)c1`, the EC50 is greater than 10000 nM in assay [1] and 117 nM in assay [2].

On to `CCCc1cc(-c2nc(OC(C)C)cs2)ccc1OCCCOc1ccc2c(c1)CC[C@H]2CC(=O)O`, for which the results for the half-maximal effective concentration (EC50) in assay [1], in assay [2] and in assay [3] were 47 nM, 2.3 nM and 45 nM, respectively.

Consider `O=C(O)C[C@@H]1CCc2cc(OCCCOc3ccc(-c4cncnc4)cc3)ccc21`, for which the 50% effective concentration (EC50) in assay [1] was determined as 7280 nM; in assay [2], 11 nM; in assay [3] it was 970 nM.

For the molecule `CC(=O)Nc1cc(-n2ccnn2)ccc1OCCCOc1ccc2c(c1)CC[C@H]2CC(=O)O`, the results for the EC50 in assay [1] and in assay [3] were 9200 nM and 5600 nM, respectively.

For `COc1cc(-c2nccs2)ccc1OCCCOc1ccc2c(c1)CC[C@H]2CC(=O)O`, the EC50 in assay [1] was found to be 255 nM; in assay [3], 374 nM.

Regarding `COc1cc(-c2nc(C)c(C(=O)N(C)C)s2)ccc1OCCCOc1ccc2c(c1)CC[C@H]2CC(=O)O`, the figures for the 50% effective concentration (EC50) in assay [1] and in assay [2] were 803 nM and 2.1 nM, respectively.

As for `O=C(O)C[C@@H]1CCc2cc(OCCCOc3ccc(-n4cncn4)cc3)ccc21`, the EC50 in assay [1] was greater than 10000 nM.

Regarding `COc1cc(-c2nc3ccccc3s2)ccc1OCCCOc1ccc2c(c1)CC[C@H]2CC(=O)O`, the results for the EC50 in assay [1] and in assay [2] were 526 nM and 5.2 nM, respectively.
